Drawing on ChEMBL document CHEMBL1649261, “Pharmacodynamic profile of tigecycline against methicillin-resistant Staphylococcus aureus in an experimental pneumonia model” (Antimicrob Agents Chemother, 2009), this text covers MIC for 5 molecules.

What all share (format): functional
For test [1], the system named is Staphylococcus aureus. As to the kind of experiment: Antibacterial activity against methicillin-susceptible Staphylococcus aureus ATCC 29213 by microdilution method. An outline of the steps:
(§1)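 Tigecycline MIC measured in triplicate by broth microdilution following CLSI guidelines. Isolates were stored at −80°C in skim milk and subcultured twice on blood agar before testing.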

Test [2] relates to Staphylococcus aureus. As to the kind of experiment: Antibacterial activity against community-acquired methicillin-resistant Staphylococcus aureus 144 by microdilution method. A digest of the protocol: as §1
(In broth dilution the organism is exposed to a series of concentrations in liquid medium.)

For test [3], the system named is Staphylococcus aureus. In words: Antibacterial activity against community-acquired methicillin-resistant Staphylococcus aureus 147 by microdilution method. An outline of the steps: as §1
Test [4] concerns Staphylococcus aureus. In words: Antibacterial activity against hospital-acquired methicillin-resistant Staphylococcus aureus 56 by microdilution method. A digest of the protocol:
as §1

Test [5] relates to Staphylococcus aureus. As to the kind of experiment: Antibacterial activity against hospital-acquired methicillin-resistant Staphylococcus aureus 152 by microdilution method. An outline of the steps: as §1
For test [6], the system named is Staphylococcus aureus. In words: Antibacterial activity against community-acquired methicillin-resistant Staphylococcus aureus 156 by microdilution method. A digest of the protocol: as §1

The MIC is the least concentration at which growth counts as inhibited. A higher MIC goes with a need for much substance.

Structures are written as SMILES. Converted amounts (≈) assume the structure as drawn.

On to `C[C@H]1COc2c(N3CCN(C)CC3)c(F)cc3c(=O)c(C(=O)O)cn1c23.C[C@H]1COc2c(N3CCN(C)CC3)c(F)cc3c(=O)c(C(=O)O)cn1c23.O` [LEVOFLOXACIN], for which the MIC in the test with Staphylococcus aureus [1] turned out to be 0.25 µg/mL; in the test on Staphylococcus aureus [2], 0.5 µg/mL; in the test on Staphylococcus aureus [3], 8 µg/mL; in the test on Staphylococcus aureus [4] it was 0.25 µg/mL; against Staphylococcus aureus [5] it was 0.25 µg/mL.
As for `CC(=O)NC[C@H]1CN(c2ccc(N3CCOCC3)c(F)c2)C(=O)O1` [LINEZOLID], 8 µg/mL (≈ 23.7 µM) was the least that counted as inhibitory against Staphylococcus aureus [4] (MIC).
Turning to `C[C@H]1c2cccc(O)c2C(=O)C2=C(O)[C@]3(O)C(=O)C(C(N)=O)=C(O)[C@@H](N(C)C)[C@@H]3[C@@H](O)[C@@H]21.O` [DOXYCYCLINE], the MIC in the test on Staphylococcus aureus [1] turned out to be 0.5 µg/mL; in the test with Staphylococcus aureus [2], 0.5 µg/mL; in the test on Staphylococcus aureus [3], 2 µg/mL; against Staphylococcus aureus [4], 8 µg/mL; with Staphylococcus aureus [5], 0.5 µg/mL.
With `CC[C@H]1OC(=O)[C@H](C)[C@@H](O[C@H]2C[C@@](C)(OC)[C@@H](O)[C@H](C)O2)[C@H](C)[C@@H](O[C@@H]2O[C@H](C)C[C@H](N(C)C)[C@H]2O)[C@](C)(O)C[C@@H](C)C(=O)[C@H](C)[C@@H](O)[C@]1(C)O` [ERYTHROMYCIN], the MIC against Staphylococcus aureus [1] was 1 µg/mL (≈ 1.36 µM); in the test on Staphylococcus aureus [2], above 32 µg/mL; with Staphylococcus aureus [6], above 32 µg/mL; against Staphylococcus aureus [3], above 32 µg/mL; against Staphylococcus aureus [4], 32 µg/mL (≈ 43.6 µM); in the test with Staphylococcus aureus [5], 1 µg/mL (≈ 1.36 µM).
On to `CCC[C@@H]1C[C@@H](C(=O)N[C@@H]([C@H]2O[C@H](SC)[C@H](O)[C@@H](O)[C@H]2O)[C@H](C)Cl)N(C)C1` [CLINDAMYCIN], for which the minimum inhibitory concentration (MIC) is 0.125 µg/mL (≈ 0.294 µM) against Staphylococcus aureus [1]; above 16 µg/mL in the test on Staphylococcus aureus [2]; at most 0.5 µg/mL with Staphylococcus aureus [6]; 0.125 µg/mL (≈ 0.294 µM) against Staphylococcus aureus [3]; 0.25 µg/mL (≈ 0.588 µM) in the test on Staphylococcus aureus [4]; 0.125 µg/mL (≈ 0.294 µM) against Staphylococcus aureus [5].
